# From ChEMBL document CHEMBL1811814, “Synthesis and evaluation of indole, pyrazole, chromone and pyrimidine based conjugates for tumor growth inhibitory activities--development of highly efficacious cytotoxic agents” (Eur J Med Chem, 2010)
# Assays:
# Format in all cases: functional
# HCC 2998 = assay: Growth inhibition of human HCC2998 cells
# HCT-116 [1] = assay: Growth inhibition of human HCT116 cells
# KM12 [2] = assay: Growth inhibition of human KM12 cells
# SW-620 = assay: Growth inhibition of human SW620 cells
# SF-295 [3] = assay: Growth inhibition of human SF295 cells
# U-251 [4] = assay: Growth inhibition of human U251 cells
# LOX IMVI = assay: Growth inhibition of human LOXIMVI cells
# Malme-3M [5] = assay: Growth inhibition of human MALME-3M cells
# M14 = assay: Growth inhibition of human M14 cells
# MDA-MB-435 = assay: Growth inhibition of human MDA-MB-435 cells
# OVCAR-8 = assay: Growth inhibition of human OVCAR8 cells
# NCI/ADR-RES = assay: Growth inhibition of human NCI/ADR-RES cells
# A498 = assay: Growth inhibition of human A498 cells
# CAKI-1 [6] = assay: Growth inhibition of human Caki1 cells
# SN12C [7] = assay: Growth inhibition of human SN12C cells
# TK-10 = assay: Growth inhibition of human TK10 cells
# UO-31 [8] = assay: Growth inhibition of human UO31 cells
# PC-3 [9] = assay: Growth inhibition of human PC3 cells
# DU-145 [10] = assay: Growth inhibition of human DU145 cells
# MDA-MB-231 = assay: Growth inhibition of human MDA-MB-231 cells
# MDA-MB-468 [11] = assay: Growth inhibition of human MDA-MB-468 cells
# MOLT-4 = assay: Growth inhibition of human MOLT4 cells assessed tumor cell growth at 10^-5 M; set-up: scale not given: the % may be the effect or the level left
# Summary of the method: (§1)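 NCI 60-human-tumor-cell-line panel screen. Each compound was tested at a single concentration of 10^-5 M, and percent growth of tumor cells was recorded for each cell line. Growth inhibition was expressed from these percent-growth values.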
# SR = assay: Growth inhibition of human SR cells assessed tumor cell growth at 10^-5 M; set-up: scale not given: the % may be the effect or the level left
# Summary of the method: (§2)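 Single-dose screen at 10^-5 M across the 60 human tumor cell line panel, run to NCI standards. The value is the percent growth of each cell line in the presence of compound. Compounds active at this dose moved on to five-concentration testing (10^-4 to 10^-8 M).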
# A549 = assay: Growth inhibition of human A549 cells assessed tumor cell growth at 10^-5 M; set-up: scale not given: the % may be the effect or the level left; summary of the method: as §1
# EKVX [12] = assay: Growth inhibition of human EKVX cells assessed tumor cell growth at 10^-5 M; set-up: scale not given: the % may be the effect or the level left; summary of the method: as §1
# HOP-62 = assay: Growth inhibition of human HOP62 cells assessed tumor cell growth at 10^-5 M; set-up: scale not given: the % may be the effect or the level left; summary of the method: as §1
# HOP-92 = assay: Growth inhibition of human HOP92 cells assessed tumor cell growth at 10^-5 M; set-up: scale not given: the % may be the effect or the level left; summary of the method: as §1
# NCI-H460 [13] = assay: Growth inhibition of human NCI-H460 cells assessed tumor cell growth at 10^-5 M; set-up: scale not given: the % may be the effect or the level left; summary of the method: as §1
# HCT-116 [14] = assay: Growth inhibition of human HCT116 cells assessed tumor cell growth at 10^-5 M; set-up: scale not given: the % may be the effect or the level left; summary of the method: as §1
# HCT-15 = assay: Growth inhibition of human HCT15 cells assessed tumor cell growth at 10^-5 M; set-up: scale not given: the % may be the effect or the level left; summary of the method: as §1
# KM12 [15] = assay: Growth inhibition of human KM12 cells assessed tumor cell growth at 10^-5 M; set-up: scale not given: the % may be the effect or the level left; summary of the method: as §1
# SF-295 [16] = assay: Growth inhibition of human SF295 cells assessed tumor cell growth at 10^-5 M; set-up: scale not given: the % may be the effect or the level left; summary of the method: as §1
# U-251 [17] = assay: Growth inhibition of human U251 cells assessed tumor cell growth at 10^-5 M; set-up: scale not given: the % may be the effect or the level left; summary of the method: as §2
# Malme-3M [18] = assay: Growth inhibition of human MALME-3M cells assessed tumor cell growth at 10^-5 M; set-up: scale not given: the % may be the effect or the level left; summary of the method: as §1
# SK-MEL-5 = assay: Growth inhibition of human SK-MEL-5 cells assessed tumor cell growth at 10^-5 M; set-up: scale not given: the % may be the effect or the level left; summary of the method: as §1
# UACC-257 = assay: Growth inhibition of human UACC257 cells assessed tumor cell growth at 10^-5 M; set-up: scale not given: the % may be the effect or the level left; summary of the method: as §2
# OVCAR-3 = assay: Growth inhibition of human OVCAR3 cells assessed tumor cell growth at 10^-5 M; set-up: scale not given: the % may be the effect or the level left; summary of the method: as §1
# SK-OV-3 = assay: Growth inhibition of human SKOV3 cells assessed tumor cell growth at 10^-5 M; set-up: scale not given: the % may be the effect or the level left; summary of the method: as §1
# ACHN = assay: Growth inhibition of human ACHN cells assessed tumor cell growth at 10^-5 M; set-up: scale not given: the % may be the effect or the level left; summary of the method: as §1
# CAKI-1 [19] = assay: Growth inhibition of human Caki1 cells assessed tumor cell growth at 10^-5 M; set-up: scale not given: the % may be the effect or the level left; summary of the method: as §1
# RXF 393 = assay: Growth inhibition of human RXF393 cells assessed tumor cell growth at 10^-5 M; set-up: scale not given: the % may be the effect or the level left; summary of the method: as §1
# SN12C [20] = assay: Growth inhibition of human SN12C cells assessed tumor cell growth at 10^-5 M; set-up: scale not given: the % may be the effect or the level left; summary of the method: as §1
# UO-31 [21] = assay: Growth inhibition of human UO31 cells assessed tumor cell growth at 10^-5 M; set-up: scale not given: the % may be the effect or the level left; summary of the method: as §2
# PC-3 [22] = assay: Growth inhibition of human PC3 cells assessed tumor cell growth at 10^-5 M; set-up: scale not given: the % may be the effect or the level left; summary of the method: as §1
# DU-145 [23] = assay: Growth inhibition of human DU145 cells assessed tumor cell growth at 10^-5 M; set-up: scale not given: the % may be the effect or the level left; summary of the method: as §1
# MCF7 = assay: Growth inhibition of human MCF7 cells assessed tumor cell growth at 10^-5 M; set-up: scale not given: the % may be the effect or the level left; summary of the method: as §1
# T47D = assay: Growth inhibition of human T47D cells assessed tumor cell growth at 10^-5 M; set-up: scale not given: the % may be the effect or the level left; summary of the method: as §2
# MDA-MB-468 [24] = assay: Growth inhibition of human MDA-MB-468 cells assessed tumor cell growth at 10^-5 M; set-up: scale not given: the % may be the effect or the level left; summary of the method: as §1
# HL-60(TB) = assay: Growth inhibition of human HL-60(TB) cells
# K562 = assay: Growth inhibition of human K562 cells
# [25] = Growth inhibition of human RPMI8266 cells
# EKVX [26] = assay: Growth inhibition of human EKVX cells
# NCI-H460 [27] = assay: Growth inhibition of human NCI-H460 cells
# COLO 205 = assay: Growth inhibition of human COLO205 cells
# [28] = read-out: LC50 (the source's name)
compound,measurement,setting,value
O=C1/C(=C\c2coc3ccccc3c2=O)c2ccccc2N1c1c(Cl)cccc1Cl,GI50,HCC 2998,4.2 µM
same,CC50,HCC 2998; [28],> 100 µM
same,GI50,HCT-116 [1],1.9 µM
same,CC50,HCT-116 [1]; [28],> 100 µM
same,GI50,KM12 [2],3 µM
same,CC50,KM12 [2]; [28],> 100 µM
same,GI50,SW-620,5.2 µM
same,CC50,SW-620; [28],> 100 µM
same,GI50,SF-295 [3],4.2 µM
same,CC50,SF-295 [3]; [28],> 100 µM
same,GI50,U-251 [4],1.4 µM
same,CC50,U-251 [4]; [28],> 100 µM
same,GI50,LOX IMVI,1.5 µM
same,CC50,LOX IMVI; [28],57.5 µM
same,GI50,Malme-3M [5],2.4 µM
same,CC50,Malme-3M [5]; [28],> 100 µM
same,GI50,M14,5.2 µM
same,CC50,M14; [28],> 100 µM
same,GI50,MDA-MB-435,2.6 µM
same,CC50,MDA-MB-435; [28],> 100 µM
same,GI50,OVCAR-8,5.4 µM
same,CC50,OVCAR-8; [28],> 100 µM
same,GI50,NCI/ADR-RES,3.3 µM
same,CC50,NCI/ADR-RES; [28],> 100 µM
same,GI50,A498,4.3 µM
same,CC50,A498; [28],> 100 µM
same,GI50,CAKI-1 [6],2.4 µM
same,CC50,CAKI-1 [6]; [28],> 100 µM
same,GI50,SN12C [7],3.3 µM
same,CC50,SN12C [7]; [28],> 100 µM
same,GI50,TK-10,3.3 µM
same,CC50,TK-10; [28],> 100 µM
same,GI50,UO-31 [8],1.8 µM
same,CC50,UO-31 [8]; [28],> 100 µM
same,GI50,PC-3 [9],1.3 µM
same,CC50,PC-3 [9]; [28],> 100 µM
same,GI50,DU-145 [10],4.6 µM
same,CC50,DU-145 [10]; [28],> 100 µM
same,GI50,MDA-MB-231,3.8 µM
same,CC50,MDA-MB-231; [28],> 100 µM
same,GI50,MDA-MB-468 [11],2.4 µM
same,CC50,MDA-MB-468 [11]; [28],> 100 µM
same,Activity,MOLT-4,19.03%
same,Activity,SR,19.47%
same,Activity,A549,26.65%
same,Activity,EKVX [12],33.14%
same,Activity,HOP-62,68.24%
same,Activity,HOP-92,32.08%
same,Activity,NCI-H460 [13],19.05%
same,Activity,HCT-116 [14],35.61%
same,Activity,HCT-15,24.69%
same,Activity,KM12 [15],27.09%
same,Activity,SF-295 [16],-12.01%
same,Activity,U-251 [17],36.04%
same,Activity,Malme-3M [18],83.75%
same,Activity,SK-MEL-5,20.33%
same,Activity,UACC-257,61.22%
same,Activity,OVCAR-3,16.79%
same,Activity,SK-OV-3,74.8%
same,Activity,ACHN,54.64%
same,Activity,CAKI-1 [19],-7.88%
same,Activity,RXF 393,44.09%
same,Activity,SN12C [20],59.48%
same,Activity,UO-31 [21],42.56%
same,Activity,PC-3 [22],31.81%
same,Activity,DU-145 [23],24.59%
same,Activity,MCF7,31.61%
same,Activity,T47D,30.04%
same,Activity,MDA-MB-468 [24],44.85%
same,GI50,HL-60(TB),2 µM
same,CC50,HL-60(TB); [28],> 100 µM
same,GI50,K562,2 µM
same,CC50,K562; [28],> 100 µM
same,GI50,[25],1.2 µM
same,CC50,[25]; [28],69.1 µM
same,GI50,EKVX [26],2.8 µM
same,CC50,EKVX [26]; [28],> 100 µM
same,GI50,NCI-H460 [27],2 µM
same,CC50,NCI-H460 [27]; [28],> 100 µM
same,GI50,COLO 205,3.8 µM
